Measured values published in ChEMBL document CHEMBL2046290, “Ureido-substituted sulfamates show potent carbonic anhydrase IX inhibitory and antiproliferative activities against breast cancer cell lines” (Bioorg Med Chem Lett, 2012).
Active and inactive are the calls of the source. No cut-off for these calls is given here.

Tests used:
[1] = tested on: SK-BR-3; test: Antiproliferative activity against human SKBR3 cells at 100 uM after 5 days by SRB assay under normoxic condition; format: functional, cell-based
Method in brief: (§1)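 Cells seeded at 1 × 10^3 per well, adhered 48 h, medium removed, then exposed to compound at 100 μM. After 5 days, growth measured by SRB: fixed with cold 25% TCA 1 h at 4 °C, stained with SRB in 1% acetic acid 30 min at room temperature, dye solubilised in 10 mM Tris pH 10.5, read at 540. Values expressed relative to untreated control (1.0).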

[2] = tested on: MCF-10A; test: Antiproliferative activity against human MCF10A cells at 100 uM after 5 days by SRB assay under normoxic condition; format: functional, cell-based; method in brief: as §1
[3] = tested on: ZR-75-1; test: Antiproliferative activity against human ZR-75-1 cells at 100 uM after 5 days by SRB assay under normoxic condition; format: functional, cell-based; method in brief: as §1
[4] = tested on: MDA-MB-361; test: Antiproliferative activity against human MDA-MB-361 cells at 100 uM after 5 days by SRB assay under normoxic condition; format: functional, cell-based; method in brief: as §1
[5] = tested on: MCF7; test: Antiproliferative activity against human MCF7 cells after 5 days by SRB assay under hypoxic condition; format: functional, cell-based
Method in brief: (§2)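 MCF7 seeded at 3 × 10^3 per well, adhered 48 h, then equilibrated 6 h at 0.5% O2 in a hypoxia station. Compounds added in hypoxic medium across 0.1–100 μM. After 5 days, proliferation measured by SRB: cold 25% TCA fixation 1 h at 4 °C, SRB in 1% acetic acid 30 min, solubilised in 10 mM Tris pH 10.5, read at 540.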

[6] = tested on: MCF7; test: Antiproliferative activity against human MCF7 cells at 10 uM after 5 days by SRB assay under hypoxic condition; format: functional, cell-based; method in brief: as §2
[7] = tested on: MCF7; test: Antiproliferative activity against human MCF7 cells at 30 uM after 5 days by SRB assay under hypoxic condition; format: functional, cell-based; method in brief: as §2
[8] = molecular target: Carbonic anhydrase 9 (Homo sapiens, UniProt Q16790); test: Inhibition of human carbonic anhydrase 9 preincubated for 15 mins measured for 10 to 100 sec using phenol red indicator-based stopped flow assay
Method in brief: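 In-house recombinant human enzyme; stopped-flow CO2 hydration at 1.7–17 mM CO2, with 0.2 mM phenol red read at 557 nm in 20 mM Hepes pH 7.5 and 20 mM Na2SO4. Inhibitor (diluted from 0.1 mM aqueous stock to 0.01 nM) preincubated with enzyme 15 min at room temperature. Initial rates taken over 10–100 s, uncatalysed rate subtracted. Ki by non-linear least squares, mean of at least three determinations.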

Ki [8] [µM]	SMILES	Activity [1]	Activity [2]	Activity [3]	Activity [4]	Activity [5]	Activity [6]	Activity [7]
	NS(=O)(=O)Oc1ccc(NC(=O)NCCc2ccccc2)cc1	Active	Active	Active	Active	Dose-dependent effect	Active	Active
0.008	CCOC(=O)c1ccc(NC(=O)Nc2ccc(OS(N)(=O)=O)cc2)cc1							
	COc1ccc(NC(=O)Nc2ccc(OS(N)(=O)=O)cc2)cc1	Active	Active	Active	Active	Dose-dependent effect	Active	Active
	NS(=O)(=O)Oc1ccc(NC(=O)Nc2ccc([N+](=O)[O-])cc2)cc1	Active	Active	Active	Active	Dose-dependent effect	Active	Active
	Cc1cc(C)cc(NC(=O)Nc2ccc(OS(N)(=O)=O)cc2)c1	Active	Active	Active	Active		Active	Active
	CN(C)c1ccc(NC(=O)Nc2ccc(OS(N)(=O)=O)cc2)cc1	Active	Active	Active	Active	Dose-dependent effect	Active	Active
	NS(=O)(=O)Oc1ccc(NC(=O)Nc2c(F)c(F)c(F)c(F)c2F)cc1	Active	Active	Active	Active	Dose-dependent effect	Active	Active
	NS(=O)(=O)Oc1ccc(NC(=O)Nc2ccc(Oc3ccccc3)cc2)cc1	Active	Active	Active	Active	Dose-dependent effect	Active	Active
	NS(=O)(=O)Oc1ccc(NC(=O)Nc2ccc(Cl)cc2)cc1	Active	Active	Active	Active	Dose-dependent effect	Active	Active
0.016	NS(=O)(=O)Oc1ccc(NC(=O)Nc2ccc(Cc3ccccc3)cc2)cc1							
	NS(=O)(=O)Oc1ccc(NC(=O)Nc2ccc(F)cc2)cc1	Active	Active	Active	Active	Dose-dependent effect	Active	Active
0.008	CCOC(=O)c1ccccc1NC(=O)Nc1ccc(OS(N)(=O)=O)cc1							
0.015	NS(=O)(=O)Oc1ccc(NC(=O)NCCc2cccc3ccccc23)cc1							
0.012	CCOC(=O)c1cccc(NC(=O)Nc2ccc(OS(N)(=O)=O)cc2)c1							
0.007	CC(C)(C)OC(=O)N1CCC(NC(=O)Nc2ccc(OS(N)(=O)=O)cc2)CC1							
